Data: ChEMBL document CHEMBL3627612, “Hirsutinolide Series Inhibit Stat3 Activity, Alter GCN1, MAP1B, Hsp105, G6PD, Vimentin, TrxR1, and Importin α-2 Expression, and Induce Antitumor Effects against Human Glioma” (J Med Chem, 2015)
The source made the active and inactive calls. The rule behind the calls is not given here.

Experiments:
[1] = system: MDA-MB-231; test: Anticlonogenic activity against human MDA-MB-231 cells for 72 hrs measured after 2 weeks by crystal-violet staining based assay; assay type: functional, cell-based
Procedure, shortened: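 Single-cell seeding at 250 cells per well; cells treated once the next day for 72 h with 0–5 μM compound, then grown until large colonies were visible (NIH3T3 1 week, MDA-MB-231 and U251MG 2 weeks, MCF-7 4 weeks). Colonies stained with crystal violet for 4 h, imaged and counted.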

[2] = Antiproliferative activity against human U373MG cells for 72 hrs by cyquant assay; assay type: functional, cell-based, U-373MG ATCC; details: U373 MG
Procedure, shortened: (§1)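 CyQuant proliferation assay after 72 h compound exposure of cultured cells; relative viability normalized to DMSO-treated control; IC50 values derived. Glioma lines grown in RPMI or DMEM with 10% FBS and 1% nonessential amino acids.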

[3] = system: U-251; test: Increase in importin subunit alpha2 expression in human U251MG cells at 5 uM for 2 hrs by immunoblot analysis; assay type: functional, cell-based
[4] = molecular target: Signal transducer and activator of transcription 3 (Mus musculus) (UniProt P42227); test: Inhibition of Stat3 dimer DNA binding activity in mouse NIH3T3/vSrc nuclear extract at 5 uM preincubated for 30 mins followed by addition of radiolabeled probe hSIE for 30 mins by EMSA
[5] = system: Mus musculus; test: Toxicity in mouse xenografted with U251MG cells assessed as effect on body weight at 2 mg/kg three times a week for 33 days administered via oral gavage; assay type: organism-based, U-251; details: in vivo, 792 h
Procedure, shortened: (§2)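 Four-week-old female athymic nude mice, injected subcutaneously in the left flank with 7.3×10^6 U251MG cells in PBS/matrigel (1:1). Tumors of 170–250 mm^3 formed by day 20, and groups were matched for mean size. Dosing was 2 mg/kg by oral gavage, three times weekly for 33 days, with 1% DMSO vehicle. Animals were monitored daily and weighed every 3 days.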

[6] = system: Mus musculus; test: Toxicity in mouse xenografted with U251MG cells assessed as lethargy at 2 mg/kg three times a week for 33 days administered via oral gavage; assay type: organism-based, U-251; details: in vivo, 792 h; procedure, shortened: as §2
[7] = system: MDA-MB-231; test: Antiproliferative activity against human MDA-MB-231 cells at 5 uM for 72 hrs by cyquant assay; assay type: functional, cell-based
[8] = molecular target: Microtubule-associated protein 1B (Homo sapiens) (UniProt P46821); test: Decrease in MAP1B expression in human U251MG cells at 5 uM for 2 hrs by immunoblot analysis; assay type: functional, cell-based; details: U-251
[9] = system: U373 MG; test: Increase in importin subunit alpha2 expression in human U373MG cells at 5 uM for 2 hrs by immunoblot analysis; assay type: functional, cell-based; details: U-373MG ATCC
[10] = system: Glioma cell; test: Effect on cell morphology in human Glioma (G22) patient derived xenograft cells assessed as cell disaggregation of spheroids at 5 uM for 24 hrs measured after 48 to 96 hrs by inverted fluorescence microscope analysis in presence of matrigel; assay type: functional
Procedure, shortened: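 G22 patient-derived xenograft glioma cells seeded at 1,000 cells/well in ultra-low-binding round-bottom wells, grown 48 h into 3D spheroids, then treated once with 5 μM compound or DMSO; matrigel added after 24 h. Spheroids imaged at 5× magnification on an inverted fluorescence microscope every 24 h for up to 120 h.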

[11] = molecular target: Signal transducer and activator of transcription 3 (Homo sapiens, UniProt P40763); test: Inhibition of Stat3 activity in human U251MG cells assessed as phosphorylated Stat3 level after 2 hrs by immunoblot analysis; assay type: cell-based; details: U-251
Procedure, shortened: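 U251MG cells treated with 5 μM compound for 0–24 h, or with 0–5 μM for 2 h. Whole-cell lysates immunoblotted for pStat3, Stat3, GAPDH. Control was 0.025% DMSO-treated cells.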

[12] = Decrease in vimentin expression in human U373MG cells at 5 uM for 2 hrs by immunoblot analysis; assay type: functional, cell-based; details: U-373MG ATCC
[13] = molecular target: T1, Signal transducer and activator of transcription 1 (Mus musculus) (UniProt P42225); test: Inhibition of Stat1 dimer DNA binding activity in EGF-stimulated mouse NIH3T3 nuclear extract expressing human EGFR at 5 uM preincubated for 30 mins followed by addition of radiolabeled probe hSIE for 30 mins by EMSA
T1 sequence (whole entry): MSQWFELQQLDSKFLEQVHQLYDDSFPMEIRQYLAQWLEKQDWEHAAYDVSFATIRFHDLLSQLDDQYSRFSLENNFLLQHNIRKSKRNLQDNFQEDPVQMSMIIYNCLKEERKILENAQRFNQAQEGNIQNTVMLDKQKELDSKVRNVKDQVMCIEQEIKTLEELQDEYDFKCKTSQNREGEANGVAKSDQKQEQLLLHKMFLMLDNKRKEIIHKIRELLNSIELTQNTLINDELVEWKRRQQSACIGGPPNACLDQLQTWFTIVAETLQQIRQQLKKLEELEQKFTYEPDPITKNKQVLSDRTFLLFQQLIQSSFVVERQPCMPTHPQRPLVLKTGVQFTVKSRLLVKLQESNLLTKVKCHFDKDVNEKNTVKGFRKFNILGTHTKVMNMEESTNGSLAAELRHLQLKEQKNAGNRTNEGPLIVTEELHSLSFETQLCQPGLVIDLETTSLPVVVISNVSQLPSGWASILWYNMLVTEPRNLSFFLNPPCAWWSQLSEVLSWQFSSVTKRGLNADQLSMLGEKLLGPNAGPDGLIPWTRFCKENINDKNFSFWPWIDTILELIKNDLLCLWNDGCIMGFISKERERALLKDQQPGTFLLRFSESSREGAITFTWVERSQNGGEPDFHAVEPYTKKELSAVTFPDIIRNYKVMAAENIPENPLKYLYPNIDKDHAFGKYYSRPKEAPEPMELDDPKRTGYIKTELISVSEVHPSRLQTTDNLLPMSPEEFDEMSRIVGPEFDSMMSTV

[14] = molecular target: Stalled ribosome sensor GCN1 (Homo sapiens) (UniProt Q92616); test: Decrease in GCN1 expression in human U373MG cells at 5 uM for 2 hrs by immunoblot analysis; assay type: functional, cell-based; details: U-373MG ATCC
[15] = system: U-251; test: Antimitotic activity in human U251MG cells assessed as defect in sister chromatid segragation at 8 uM after 15 hrs confocal microscopic analysis; assay type: functional, cell-based
Procedure, shortened: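 U251MG on coverslips synchronized by double thymidine block (2 mM), released 9 h, treated 15 h (8 μM; paclitaxel 100 nM). Fixed 4% paraformaldehyde, digitonin-permeabilized, BSA-blocked, stained for β-tubulin and MAP1B with DAPI counterstain; chromatid structure and segregation scored by confocal microscopy.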

[16] = system: U-251; test: Cytotoxicity against human U251MG cells at 2.5 to 5 uM after 19 hrs; assay type: functional, cell-based
[17] = Decrease in G6PD expression in human U373MG cells at 5 uM for 2 hrs by immunoblot analysis; assay type: functional, cell-based; details: U-373MG ATCC
[18] = system: U-251; test: Increase in importin subunit alpha2 expression in human U251MG cells at 5 uM for 1 hr by mass spectrometry relative to control; assay type: functional
Procedure, shortened: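 Global proteomic mass spectrometry of lysates from U251MG cells treated 1 h with 5 μM compound; protein levels expressed relative to DMSO-treated cells.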

[19] = molecular target: RAC-alpha serine/threonine-protein kinase (Homo sapiens) (UniProt P31749); test: Modulation of Akt phosphorylation in human U251MG cells at 5 uM after 0.5 to 24 hrs by immunoblot analysis; assay type: cell-based; details: U-251
Procedure, shortened: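 U251MG cells treated with 5 μM compound for 0–24 h; whole-cell lysates of equal total protein immunoblotted. Controls were 0.025% DMSO-treated cells. Representative of 2–4 independent determinations.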

[20] = Antiproliferative activity against human U251MG cells for 72 hrs by cyquant assay; assay type: functional, cell-based; details: U-251, 72 h; procedure, shortened: as §1

Sequence of Signal transducer and activator of transcription 3 (P40763 whole entry): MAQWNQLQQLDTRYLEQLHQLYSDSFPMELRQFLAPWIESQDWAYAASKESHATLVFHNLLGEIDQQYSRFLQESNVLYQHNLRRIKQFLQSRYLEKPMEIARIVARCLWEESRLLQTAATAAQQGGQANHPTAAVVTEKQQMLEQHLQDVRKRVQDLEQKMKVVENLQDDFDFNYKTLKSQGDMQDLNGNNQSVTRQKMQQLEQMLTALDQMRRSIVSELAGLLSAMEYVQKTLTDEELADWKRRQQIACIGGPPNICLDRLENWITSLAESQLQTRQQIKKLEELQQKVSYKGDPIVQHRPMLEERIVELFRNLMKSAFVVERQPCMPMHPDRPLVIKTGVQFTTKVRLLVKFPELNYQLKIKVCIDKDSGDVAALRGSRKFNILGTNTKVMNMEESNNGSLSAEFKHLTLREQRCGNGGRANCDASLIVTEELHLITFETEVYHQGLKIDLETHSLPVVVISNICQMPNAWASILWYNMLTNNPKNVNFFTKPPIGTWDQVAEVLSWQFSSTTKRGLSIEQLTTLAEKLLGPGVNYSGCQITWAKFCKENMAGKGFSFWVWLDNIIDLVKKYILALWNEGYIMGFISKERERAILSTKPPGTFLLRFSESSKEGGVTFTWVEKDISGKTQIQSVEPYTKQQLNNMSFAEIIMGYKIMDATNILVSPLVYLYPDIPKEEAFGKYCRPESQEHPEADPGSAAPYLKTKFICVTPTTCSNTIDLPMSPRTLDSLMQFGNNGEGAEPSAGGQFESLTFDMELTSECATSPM
Sequence of Signal transducer and activator of transcription 3 (Mus musculus) (P42227 whole entry): as the sequence (P40763 whole entry) above, with E760D counted along it
Sequence of RAC-alpha serine/threonine-protein kinase (Homo sapiens) (P31749 whole entry): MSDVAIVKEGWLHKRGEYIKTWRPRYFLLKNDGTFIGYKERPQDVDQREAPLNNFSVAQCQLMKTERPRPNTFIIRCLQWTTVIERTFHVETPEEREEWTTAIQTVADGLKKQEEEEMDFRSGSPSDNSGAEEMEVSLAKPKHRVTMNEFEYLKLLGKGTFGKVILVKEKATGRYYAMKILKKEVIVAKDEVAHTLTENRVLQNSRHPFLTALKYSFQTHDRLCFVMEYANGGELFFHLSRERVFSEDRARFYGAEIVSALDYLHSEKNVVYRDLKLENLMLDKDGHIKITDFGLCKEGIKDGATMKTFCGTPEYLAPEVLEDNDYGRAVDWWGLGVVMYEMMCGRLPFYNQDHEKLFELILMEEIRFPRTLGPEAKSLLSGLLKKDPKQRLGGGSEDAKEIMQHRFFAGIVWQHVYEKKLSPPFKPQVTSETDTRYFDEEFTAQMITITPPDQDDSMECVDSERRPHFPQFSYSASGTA
Sequence of Microtubule-associated protein 1B (Homo sapiens) (P46821 2-2206 limits assumed): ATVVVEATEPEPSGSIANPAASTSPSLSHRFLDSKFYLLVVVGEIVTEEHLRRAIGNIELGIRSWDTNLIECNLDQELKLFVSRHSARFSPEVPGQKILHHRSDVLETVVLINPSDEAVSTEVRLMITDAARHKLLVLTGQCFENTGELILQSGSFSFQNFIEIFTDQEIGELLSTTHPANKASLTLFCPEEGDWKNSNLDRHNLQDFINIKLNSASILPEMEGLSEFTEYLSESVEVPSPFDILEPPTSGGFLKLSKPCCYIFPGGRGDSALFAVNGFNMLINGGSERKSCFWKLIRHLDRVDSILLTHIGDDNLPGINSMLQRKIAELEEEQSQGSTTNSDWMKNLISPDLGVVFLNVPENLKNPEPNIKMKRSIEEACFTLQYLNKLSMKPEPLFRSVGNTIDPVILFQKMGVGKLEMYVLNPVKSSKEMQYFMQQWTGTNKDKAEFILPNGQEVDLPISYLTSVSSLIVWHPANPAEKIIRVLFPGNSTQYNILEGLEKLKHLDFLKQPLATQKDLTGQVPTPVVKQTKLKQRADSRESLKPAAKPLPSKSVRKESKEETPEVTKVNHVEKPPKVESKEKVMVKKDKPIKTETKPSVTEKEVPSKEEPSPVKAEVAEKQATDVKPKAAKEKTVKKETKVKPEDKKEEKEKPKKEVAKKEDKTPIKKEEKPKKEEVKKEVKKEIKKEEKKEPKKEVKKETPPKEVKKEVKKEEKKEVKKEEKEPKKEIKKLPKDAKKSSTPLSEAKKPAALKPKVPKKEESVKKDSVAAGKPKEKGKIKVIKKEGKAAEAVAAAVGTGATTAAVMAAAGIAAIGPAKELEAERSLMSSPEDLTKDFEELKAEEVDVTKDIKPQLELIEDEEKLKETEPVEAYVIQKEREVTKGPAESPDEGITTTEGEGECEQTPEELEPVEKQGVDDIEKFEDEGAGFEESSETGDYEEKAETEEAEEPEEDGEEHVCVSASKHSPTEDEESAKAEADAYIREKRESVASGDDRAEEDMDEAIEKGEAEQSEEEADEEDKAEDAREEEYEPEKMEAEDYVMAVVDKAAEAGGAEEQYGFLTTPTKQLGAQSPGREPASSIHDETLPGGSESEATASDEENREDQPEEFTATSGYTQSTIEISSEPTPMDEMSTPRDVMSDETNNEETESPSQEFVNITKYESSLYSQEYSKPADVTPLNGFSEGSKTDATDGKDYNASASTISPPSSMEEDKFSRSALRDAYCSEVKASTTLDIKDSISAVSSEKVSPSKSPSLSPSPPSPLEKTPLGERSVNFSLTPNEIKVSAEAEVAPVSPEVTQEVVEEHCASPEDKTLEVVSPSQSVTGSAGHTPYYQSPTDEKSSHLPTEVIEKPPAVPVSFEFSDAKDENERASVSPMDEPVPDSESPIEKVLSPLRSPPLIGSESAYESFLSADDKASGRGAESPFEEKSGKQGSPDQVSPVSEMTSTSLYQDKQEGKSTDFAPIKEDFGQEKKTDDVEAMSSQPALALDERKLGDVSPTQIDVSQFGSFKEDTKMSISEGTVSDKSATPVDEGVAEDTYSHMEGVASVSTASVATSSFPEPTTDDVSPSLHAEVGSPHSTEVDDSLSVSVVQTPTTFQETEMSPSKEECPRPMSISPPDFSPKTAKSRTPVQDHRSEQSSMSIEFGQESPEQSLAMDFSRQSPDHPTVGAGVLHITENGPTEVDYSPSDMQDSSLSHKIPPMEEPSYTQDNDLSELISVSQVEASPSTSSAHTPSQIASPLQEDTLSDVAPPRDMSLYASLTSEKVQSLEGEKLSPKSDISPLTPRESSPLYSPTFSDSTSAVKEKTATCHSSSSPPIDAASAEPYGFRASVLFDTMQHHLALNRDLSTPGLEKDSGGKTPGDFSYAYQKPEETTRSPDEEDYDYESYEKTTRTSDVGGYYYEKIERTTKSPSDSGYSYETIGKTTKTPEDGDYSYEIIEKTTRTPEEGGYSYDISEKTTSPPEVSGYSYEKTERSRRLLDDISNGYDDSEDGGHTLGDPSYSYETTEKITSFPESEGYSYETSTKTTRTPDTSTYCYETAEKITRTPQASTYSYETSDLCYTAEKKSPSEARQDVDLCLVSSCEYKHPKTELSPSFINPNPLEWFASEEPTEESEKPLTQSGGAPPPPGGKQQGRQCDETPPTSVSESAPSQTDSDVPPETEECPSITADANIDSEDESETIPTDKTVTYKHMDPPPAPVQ
Sequence of Microtubule-associated protein 1B (Homo sapiens) (P46821 2207-2468 limits assumed): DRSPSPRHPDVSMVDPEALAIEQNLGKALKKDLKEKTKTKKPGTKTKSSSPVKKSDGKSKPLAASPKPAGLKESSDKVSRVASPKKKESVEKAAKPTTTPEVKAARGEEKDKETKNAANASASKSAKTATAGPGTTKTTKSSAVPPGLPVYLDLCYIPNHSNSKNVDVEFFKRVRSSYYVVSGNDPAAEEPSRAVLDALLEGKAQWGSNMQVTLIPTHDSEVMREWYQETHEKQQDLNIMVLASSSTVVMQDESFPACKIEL

Compound	Activity [1]	IC50 [2] [µM]	Activity [3]	inhibition [4]	Activity [5]	Activity [6]	inhibition [7]	inhibition [8]	Activity [9]	Activity [10]	inhibition [11]	inhibition [12]	inhibition [13]	inhibition [14]	Activity [15]	Activity [16]	inhibition [17]	fold change (FC) [18]	Activity [19]	IC50 [20] [µM]
C/C=C(\C)C(=O)OCC1=C2/C(=C\[C@@]3(C)CC[C@](O)(O3)[C@H](C)C[C@@H]2O)OC1=O	Dose-dependent effect	6.5	Active	Active	Non-toxic	Non-toxic	Active	Active	Active	Active	Dose-dependent effect	Active	inactive	Active	Active	inactive	Active	2.421	inactive	
C/C=C(\C)C(=O)O[C@H]1C[C@@H](C)[C@]2(O)CC[C@](C)(/C=C3/OC(=O)C(COC(C)=O)=C31)O2	Dose-dependent effect	3.5	Active	Active	Non-toxic	Non-toxic	Active	Active	Active	Active	Dose-dependent effect	Active	inactive	Active	Active	inactive	Active	2.0137	inactive	1.7
C/C=C(\C)C(=O)O[C@H]1C[C@@H](C)[C@]2(OC)CC[C@](C)(/C=C3/OC(=O)C(COC(C)=O)=C31)O2	Dose-dependent effect	6.6		Active			Active			Active	Dose-dependent effect		inactive			inactive			inactive	3.4
